The list is not random: actives were taken first. Their share in the collection is about 0.88%.
CCR6 antagonist – CCR6 (human) receptor antagonism; inhibition, % at 20 µM; AID 493098; CHO-K1 CCR6 PathHunter beta-arrestin, luminescence, CCL20-stimulated; P51684; 340,000 compounds, 0.49% hits;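 active means compounds whose inhibition of the agonist-driven luminescence signal at 20 µM reaches about 50%, limit read from the data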;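 further: cells stimulated with CCL20 at 14 nM final; plate controls were DMSO with CCL20 for no effect and DMSO without agonist for full effect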
APJ agonist – agonists of human APJ apelin receptor; CHO-K1 APJ PathHunter beta-arrestin, luminescence; 0% DMSO wells, 100% apelin; activation, % at 20 µM; 330,000 compounds, 0.11% hits; AID 2520;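 active means activation more than six SD over the plate average, tested at 20 µM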;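 further: 0% = DMSO alone and 100% = apelin-13 at 10 nM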
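Assay system – PathHunter CHO-K1 APJ (AGTRL-1) beta-arrestin reporter cells · Compound – one dose, 20 µM compound, 1% DMSO · Timing – compound 90 min 25 °C, reagent 1 h · Measured by – luminescence from split beta-galactosidase complementation, Galacton Star/Emerald II substrate · Measure – beta-arrestin recruitment to APJ as agonist activity, luminescent signal · Benchmarks – DMSO vs Apelin-13 10 nM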
PKA-R2B act – activators of human PKA-R2B complex; activation, % at 11.4 µM; P22694+P31323; PKA-R2B holoenzyme dissociation, Cy5-IP20 fluorescence polarization; R2B truncated from residue 108, S112A mutant; 0% DMSO only, 100% 113 µM cGMP; 340,000 compounds, 0.079% hits;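 active means activation above a cutoff set at the mean over all compounds plus 3 SD, cut at about 18% in these data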;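 further: higher means more holoenzyme dissociation and a rise in polarization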
Target sequence (P31323 whole entry, looked up, other chains not shown, the tested form may be a part): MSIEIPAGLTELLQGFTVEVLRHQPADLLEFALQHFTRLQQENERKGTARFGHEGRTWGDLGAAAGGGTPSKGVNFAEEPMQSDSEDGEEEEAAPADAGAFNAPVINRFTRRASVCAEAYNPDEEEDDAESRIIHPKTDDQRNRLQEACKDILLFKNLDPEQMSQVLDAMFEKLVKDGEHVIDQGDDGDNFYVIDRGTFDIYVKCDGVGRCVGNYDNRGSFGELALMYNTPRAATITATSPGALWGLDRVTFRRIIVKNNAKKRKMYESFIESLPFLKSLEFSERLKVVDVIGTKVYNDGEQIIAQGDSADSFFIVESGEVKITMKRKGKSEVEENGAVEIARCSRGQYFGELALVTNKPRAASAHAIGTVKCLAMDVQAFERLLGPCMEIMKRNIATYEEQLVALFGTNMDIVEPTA
CXCR6 block – CXCR6 (human) receptor inhibition. CHO-K1 PathHunter CXCR6 beta-arrestin, luminescence. inhibition, % at 20 µM. 360,000 compounds, 0.36% hits. AID 602244; in the data active means inhibition above about 34%, passing the limit was not always enough;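 further: antagonist mode with CXCL16 agonist at 10 nM final; 0% = 10 nM CXCL16 with DMSO and 100% = unstimulated wells without agonist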
APJ antag – blocks the human apelin receptor APJ. 330,000 compounds, 0.32% hits. CHO-K1 APJ beta-arrestin complementation, luminescence. inhibition, % at 20 µM. AID 2521;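 active means inhibition above about 40% at 20 µM, limit read from the data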;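 further: cells challenged with 10 nM apelin-13 agonist together with compound; plate controls were apelin-13 plus DMSO wells for no effect and DMSO wells lacking apelin-13 for full effect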
PKA-R1A activ – activators of PKA-R1A complex; activation, % at 11.4 µM; 340,000 compounds, 0.083% hits; PKA-R1A dissociation, Cy5-IP20 fluorescence polarization; scaled: DMSO 0%, 113 µM cGMP 100%;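 active means percent activation above the mean of all tested compounds plus 3 SD, cut at about 19% in these data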;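 further: higher means more PKAc released from R1A so a rise in polarization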
CXCR6 antag conf – CXCR6 antagonism confirmation, single concentration. 700 compounds, 65% hits. shares compounds with CXCR6 block. CHO-K1 CXCR6 PathHunter beta-arrestin, luminescence. inhibition, % at 20 µM;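 active means mean inhibition over four retests above 40%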;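 further: receptor stimulated with 10 nM CXCL16 agonist; beta-galactosidase fragment complementation upon beta-arrestin recruitment to receptor; plate controls were CXCL16 plus DMSO for no effect and DMSO without CXCL16 for full effect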
Numbers without * were called inactive; nt = not tested or not shown.

SMILES	CCR6 antagonist	APJ agonist	PKA-R2B act	CXCR6 block	APJ antag	PKA-R1A activ	CXCR6 antag conf
CC1Cc2ccccc2N1C(=S)NC(=O)c1cccc(Br)c1 (stereo not given)	nt	0	6	48*	24	-11	65*
O=C(O)c1ccc(NC(=S)Nc2ccccc2)cc1	12	2	3	-1	12	-9	nt
CCOC(=O)[C@]12CCCC=C1N(Cc1cccc3ccccc13)C(=O)[C@H](CC(=O)N1CCCC1)C2	nt	nt	nt	-1	nt	nt	nt
CC(=NO)C1CCC2C3CCC4=CC(=NO)CCC4(C)C3C(O)CC12C (stereo not given)	57*	nt	-8	44*	nt	-2	57*
Cn1cnc([N+](=O)[O-])c1S(=O)(=O)c1ccc(Cl)cc1	50	nt	4	42*	nt	-17	69*
CC(Oc1ccc(Br)cc1)C(=O)Nc1nc(-c2ccccn2)cs1 (stereo not given)	84*	-20	-4	93*	39	-7	86*
COc1ccc(/C=C/C(=O)c2ccc([N+](=O)[O-])o2)cc1OC	49	21	nt	nt	-126	nt	nt
COc1ccc(-c2[nH]n(-c3ccc([N+](=O)[O-])cc3)c(=O)c2C=NCc2ccc(F)cc2)cc1	8	-3	-6	-4	-18	-2	nt
CC(C)Oc1ccc(S(=O)(=O)N2CCCCC2)cc1NC(=O)C1CSC2(C)CCC(=O)N12 (stereo not given)	7	-3	4	5	20	5	nt
Cc1ccc(-c2cc(C(=O)Nc3ccccc3C(N)=O)c3ccccc3n2)o1	18	-5	nt	47*	28	nt	1
C=CCOc1ccc(C=NNc2ccc(S(=O)(=O)Nc3ccccc3C(=O)O)cc2[N+](=O)[O-])cc1OC	nt	-2	-4	50*	11	-2	44*
O=C(NNC(=O)c1cc(-c2ccccc2)nn1-c1ccccc1)c1ccccc1	nt	-5	0	46*	-10	-4	41*
O=C(/C=C/[C@H]1O[C@@H](n2ccc(=O)[nH]c2=O)[C@H](O)[C@@H]1O)NCc1ccccc1	nt	nt	nt	0	nt	nt	nt
COc1cc(C(=O)NCC(c2ccco2)N2CCc3ccccc3C2)cc(OC)c1OC (stereo not given)	9	0	-2	44*	-50	-2	54*
C=C1C(=O)[C@]23C[C@H]1CCC2[C@@]1(C)C(C[C@@H]3O)[C@](C)(C(=O)OC)CC[C@@H]1O (stereo not given in full)	nt	nt	nt	55*	nt	nt	70*
Nc1[nH]c(C(=O)c2ccccc2)c(-c2c(F)cccc2F)c1C(=O)c1ccc(Cl)c(Cl)c1	nt	nt	nt	12	nt	nt	nt
Cc1cc(C)nc(N/N=C/C2=C(O)CC(c3ccc(F)cc3)CC2=O)n1 (stereo not given)	78*	-13	nt	60*	23	nt	26
CCOC(=O)Cc1csc(NS(=O)(=O)c2ccc(F)cc2)n1	-16	-1	-4	-3	8	5	nt
Cc1cccc2cc3c(NC(=O)C(C)(C)C)nn(CC(C)C)c3nc12	-1	0	-5	-8	-8	0	nt
Cc1cccc(NC(=O)CCCn2c(=S)[nH]c3ccccc3c2=O)c1	2	-1	3	-5	8	-7	nt
O=C(O)C1CCCN1C(=O)NC1CCCCC1 (stereo not given)	19	-5	-1	5	-9	-5	nt
COC(=O)c1ccc(NC(=O)c2nc(S(=O)(=O)Cc3cccc(C)c3)ncc2Cl)cc1	67*	-11	3	66*	34	-10	61*
CC(C)CN1C(=O)C(=Nc2cccnc2)c2ccccc21	37	-10	2	43*	33	-1	37
CCC(NC(=S)NC1CCCCC1)c1ccc(C)cc1 (stereo not given)	nt	6	1	5	-7	-2	nt
CCOC(=O)c1c(-c2ccccc2)csc1NC(=O)c1cc(S(=O)(=O)N2CCOCC2)ccc1C	11	-3	5	4	10	-10	nt
SMILES	CCR6 antagonist	APJ agonist	PKA-R2B act	CXCR6 block	APJ antag	PKA-R1A activ	CXCR6 antag conf
Cc1ccc(S(=O)(=O)NCC(=O)OCC(=O)c2ccc(S(=O)(=O)N3CCCCC3)cc2)cc1C	72*	nt	-10	56*	nt	6	33
COc1cc(C(=O)NC2CC3CCCC(C2)N3CC(=O)Nc2ccccc2)cc(OC)c1OC (stereo not given)	4	-4	10	62*	6	-3	69*
CCN1CCN(c2ccc(S(=O)(=O)N3CCOCC3)cc2NC(=O)COc2ccc(F)cc2Cl)CC1	8	-5	1	10	3	-3	nt
CCc1ccc2c(c1)/C(=C/C(=O)c1cccs1)C(=O)N2	45	3	5	41*	-1	-1	25
CCOC(=O)Cc1c(C)nc2c(-c3cccc(Br)c3)c[nH]n2c1=O	19	-2	-1	36*	19	-6	12
COc1ccc(/C=C/c2ccc3cccc(O)c3n2)c(OC)c1OC	61*	-7	-11	38*	31	-8	44*
CCc1ccc(NC(=O)c2nc(S(=O)(=O)Cc3ccccc3)ncc2Cl)cc1	nt	1	8	82*	-9	0	80*
O=C(NC1CCCCC1)N1CCN(Cc2ccco2)CC1	5	-5	4	-4	2	-10	nt
COc1ccccc1CNS(=O)(=O)c1ccc(Br)s1	3	1	2	2	-4	1	nt
CCOc1ccc(C=NNC(=O)c2ccc(-n3cnnn3)cc2)cc1	7	-4	7	-11	-4	-10	nt
CCOc1cc2[nH]c(=S)n(CCCOC)c(=O)c2cc1OCC	-1	-2	-4	5	-21	8	nt
Cc1cccc(NC(=S)N/N=C/c2ccc([N+](=O)[O-])s2)c1	nt	-5	1	56*	18	8	53*
Cc1[nH]c2ccccc2c1/C=N/NC(=O)c1cccc([N+](=O)[O-])c1	5	3	nt	-7	9	nt	nt
O=C1OCCN1C(=O)[C@H]1[C@H](c2ccc(Cl)cc2)C(c2ccc(F)cc2)=NN1c1ccc(Br)cc1	13	nt	-10	38*	nt	-9	-7
O=[N+]([O-])c1cc(-c2ncccn2)c([N+](=O)[O-])s1	85*	-2	-2	56*	6	-4	73*
CSc1nc2c(=S)[nH]c(=S)[nH]c2s1	nt	nt	nt	-1	nt	nt	nt
C=CCc1ccc(OCCOCCNCCCC)c(OC)c1	-2	-1	-1	6	6	0	nt
